The source made the active and inactive calls. The calls are words filed in the database; no cut-off is given here.
Legend:
Format in all cases: cell-based
[1] = molecular target: T1, Solute carrier family 2, facilitated glucose transporter member 4 (Rattus norvegicus) (UniProt P19357); assay: Induction of rat GLUT4 translocation in rat L6 cells expressing myc-tagged GLUT4 incubated for 3 hrs by antibody-coupled colourimetric assay
T1 sequence (whole entry): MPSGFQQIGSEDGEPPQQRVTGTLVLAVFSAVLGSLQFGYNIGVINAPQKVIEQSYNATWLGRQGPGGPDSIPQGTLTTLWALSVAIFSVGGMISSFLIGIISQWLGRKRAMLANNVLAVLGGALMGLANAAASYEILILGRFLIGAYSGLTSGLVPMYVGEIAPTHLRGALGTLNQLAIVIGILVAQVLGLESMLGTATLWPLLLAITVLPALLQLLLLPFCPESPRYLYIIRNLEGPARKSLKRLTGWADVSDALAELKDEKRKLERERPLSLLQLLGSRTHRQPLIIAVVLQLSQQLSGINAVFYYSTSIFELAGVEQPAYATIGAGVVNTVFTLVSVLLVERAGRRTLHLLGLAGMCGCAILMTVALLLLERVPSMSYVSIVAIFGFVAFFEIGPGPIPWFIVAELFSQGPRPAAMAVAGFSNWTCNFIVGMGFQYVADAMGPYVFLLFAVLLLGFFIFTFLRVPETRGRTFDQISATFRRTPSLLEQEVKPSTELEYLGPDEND
How it was run: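 L6-GLUT4myc myotubes, non-permeabilized, treated 3 h with vehicle (DMSO), insulin 100 nM or compound at 5, 10, 25 µM. Fixed in 3% paraformaldehyde 30 min, glycine-quenched, milk-blocked, then anti-myc 1.0 µg/ml 1 h. HRP secondary with o-phenylenediamine read-out at OD 492 nm. Triplicates, three independent experiments; expressed as fold over unstimulated cells.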

[2] = molecular target: T1, Solute carrier family 2, facilitated glucose transporter member 4 (Rattus norvegicus); assay: Stimulation of rat GLUT4-mediated glucose uptake in rat L6 cells expressing myc-tagged GLUT4 at 10 uM incubated for 16 hrs by scintillation counting based 2-[3H]DG uptake assay
How it was run: (§1)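 Differentiated L6-GLUT4myc myotubes (2% FBS, 6–7 days after seeding) exposed to compound for 16 h; insulin 100 nM as positive control. Uptake measured 5 min at room temperature in HEPES-buffered saline with 10 µM 2-DG (0.5 µCi/ml 2-[3H]DG), then lysis and scintillation counting. Cytochalasin B (25 µM) background subtracted. Duplicates normalized to total protein; percent stimulation versus control cells.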

[3] = molecular target: T1, Solute carrier family 2, facilitated glucose transporter member 4 (Rattus norvegicus); assay: Stimulation of rat GLUT4-mediated glucose uptake in rat L6 cells expressing myc-tagged GLUT4 incubated for 16 hrs by scintillation counting based 2-[3H]DG uptake assay; how it was run: as §1
[4] = molecular target: T1, Solute carrier family 2, facilitated glucose transporter member 4 (Rattus norvegicus); assay: Stimulation of rat GLUT4-mediated glucose uptake in rat L6 cells expressing myc-tagged GLUT4 at 10 uM incubated for 16 hrs in presence of 1 uM PI3K inhibitor wortmannin by scintillation counting based 2-[3H]DG uptake assay
How it was run: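 Differentiated L6-GLUT4myc myotubes treated with compound at 10 µM, with wortmannin (1 µM) present for the final hour. Uptake then measured 5 min at room temperature in HEPES-buffered saline with 10 µM 2-DG (0.5 µCi/ml 2-[3H]DG), followed by lysis and scintillation counting. Cytochalasin B (25 µM) nonspecific uptake subtracted; duplicates normalized to protein, expressed versus control.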

[5] = tested on: L6; assay: Toxicity in rat L6 cells expressing myc-tagged rat GLUT4 assessed as inhibition of glucose uptake at 10 uM incubated for 16 hrs by scintillation counting based 2-[3H]DG uptake assay; settings: l6, 16 h; how it was run: as §1

Row | SMILES | Activity [1] | fold change (FC) [2] | Activity [3] | Activity [4] | Activity [2] | Activity [5]
1 | COc1cccc(C(c2oc(CO)cc(=O)c2O)c2c[nH]c3ccccc23)c1OC (stereo not given) | Dose-dependent effect | 1.25 | Dose-dependent effect | inactive | – | –
2 | O=c1cc(CO)oc(C(c2ccccc2)c2ccc[nH]2)c1O (stereo not given) | – | – | – | – | inactive | –
3 | COc1ccc(C(c2oc(CO)cc(=O)c2O)c2c[nH]c3ccccc23)cc1 (stereo not given) | – | – | – | – | inactive | Toxic
4 | COc1ccc(SC(c2ccccc2)c2oc(CO)cc(=O)c2O)cc1 (stereo not given) | Dose-dependent effect | 1.38 | Dose-dependent effect | inactive | – | –
5 | O=c1cc(CO)oc(C(c2ccccc2)c2cn(Cc3ccccc3)c3ccccc23)c1O (stereo not given) | – | – | – | – | inactive | Toxic
6 | O=c1cc(CO)oc(C(c2ccc(Cl)cc2)c2c[nH]c3ccccc23)c1O (stereo not given) | – | – | – | – | inactive | Toxic
7 | O=c1cc(CO)oc(C(c2ccccc2)c2csc3ccccc23)c1O (stereo not given) | – | – | – | – | inactive | –
8 | O=c1cc(CO)oc(C(c2ccc3ccccc3c2)c2c[nH]c3ccccc23)c1O (stereo not given) | – | – | – | – | inactive | Toxic
9 | O=c1cc(CO)oc(C(Sc2ccccc2)c2ccccc2)c1O (stereo not given) | Dose-dependent effect | 1.33 | Dose-dependent effect | inactive | – | –
10 | O=c1cc(CO)oc(C(c2ccccc2)c2c[nH]c3ccccc23)c1O (stereo not given) | – | – | – | – | inactive | Toxic
11 | CCCCCCCCC(c1oc(CO)cc(=O)c1O)c1c[nH]c2ccccc12 (stereo not given) | – | – | – | – | inactive | –
12 | O=c1cc(CO)oc(C(c2ccccc2)c2c(-c3ccccc3)[nH]c3ccccc23)c1O (stereo not given) | – | – | – | – | inactive | Toxic
13 | O=c1cc(CO)oc(C(c2ccc(F)cc2)c2c[nH]c3ccccc23)c1O (stereo not given) | – | – | – | – | inactive | Toxic
14 | COc1ccc2[nH]cc(C(c3ccccc3)c3oc(CO)cc(=O)c3O)c2c1 (stereo not given) | Dose-dependent effect | 1.25 | Dose-dependent effect | inactive | – | –
15 | Cc1ccc(C(c2ccccc2)c2oc(CO)cc(=O)c2O)s1 (stereo not given) | Dose-dependent effect | 1.21 | – | inactive | – | –
16 | O=c1cc(CO)oc(C(c2ccc(Br)cc2)c2c[nH]c3ccccc23)c1O (stereo not given) | – | – | – | – | inactive | Toxic
17 | COc1ccc(OC)c(C(c2oc(CO)cc(=O)c2O)c2c[nH]c3ccccc23)c1 (stereo not given) | Dose-dependent effect | 1.21 | Dose-dependent effect | inactive | – | –
18 | CCCCCn1cc(C(c2ccccc2)c2oc(CO)cc(=O)c2O)c2ccccc21 (stereo not given) | – | – | – | – | inactive | Toxic
19 | Cn1cc(C(c2ccccc2)c2oc(CO)cc(=O)c2O)c2ccccc21 (stereo not given) | – | – | – | – | inactive | –
20 | N#Cc1ccc2[nH]cc(C(c3ccccc3)c3oc(CO)cc(=O)c3O)c2c1 (stereo not given) | – | – | – | – | inactive | –
21 | CCCCC(c1oc(CO)cc(=O)c1O)c1c[nH]c2ccccc12 (stereo not given) | – | – | – | – | inactive | –
22 | O=c1cc(CO)oc(C(c2ccccc2)c2ccc(O)cc2)c1O (stereo not given) | Dose-dependent effect | 1.34 | – | inactive | – | –
